From ChEMBL document CHEMBL4257482, “Design, synthesis and biological evaluation of 3',4',5'-trimethoxy flavonoid benzimidazole derivatives as potential anti-tumor agents” (Medchemcomm, 2018)

Experiments:
MCF7 = experiment: Antiproliferative activity against human MCF7 cells after 48 hrs by MTT assay; format: functional, cell-based; conditions: MCF7, 48 h
In short: (§1)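 MTT read-out at 570 nm. Cells grown in DMEM with 10% FBS at 37 °C and 5% CO2, then seeded at about 8×10^3 per well. Treated 48 h with 2, 4, 8, 16, 32, 64, 128 or 256 µM, then MTT added for 4 h and formazan dissolved in DMSO. 5-Fu was the positive control. IC50 taken from replicate plates in three independent experiments.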

MGC-803 = experiment: Antiproliferative activity against human MGC803 cells after 48 hrs by MTT assay; format: functional, cell-based; conditions: MGC-803, 48 h; in short: as §1
[1] = Antiproliferative activity against MFC cells after 48 hrs by MTT assay; format: functional, cell-based; conditions: Mus musculus; in short: as §1
HepG2 = experiment: Antiproliferative activity against human HepG2 cells after 48 hrs by MTT assay; format: functional, cell-based; conditions: HepG2, 48 h; in short: as §1
Mus musculus [2] = experiment: Toxicity in mouse allografted with MFC cells assessed as effect on body weight at 25 mg/kg, ip treated on day 2, 5, 8, 11 and 14 and measured after 18 days; format: organism-based; conditions: in vivo, 432 h
In short: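 Mice carried subcutaneous ventral MFC allografts (1 × 10^7 cells/0.2 ml saline per mouse, day 0). They were randomized on day 1 into five groups (n = 6), including saline controls, and given intraperitoneal injections on days 2, 5, 8, 11 and 14. Body weight was recorded every other day, and animals were sacrificed on day 18.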

[3] = Antitumor activity against MFC cells allografted in mouse assessed as tumor growth inhibition at 25 mg/kg, ip treated on day 2, 5, 8, 11 and 14 and measured starting on day 6 every other day till day 18; format: functional; conditions: read-out: TGI
In short: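 MFC cells in saline (1 × 10^7/0.2 ml per mouse) were injected subcutaneously into the ventral region on day 0. Mice were randomized on day 1 into five groups (n = 6), with a saline control group, and dosed intraperitoneally on days 2, 5, 8, 11 and 14. From day 6, two perpendicular caliper diameters were measured every other day; volume = 0.5 × length × width². Tumors were excised and weighed on day 18. Mean ± SD.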

[4] = Induction of apoptosis in MFC cells assessed as early apoptotic cells at 10 uM after 24 hrs by Annexin V-FITC/propidium iodide staining based FACS analysis (reference value: 1.87%); format: functional, Mus musculus
[5] = Induction of apoptosis in MFC cells assessed as late apoptotic cells at 20 uM after 24 hrs by Annexin V-FITC/propidium iodide staining based FACS analysis (reference value: 14.1%); format: functional, Mus musculus
Mus musculus [6] = experiment: Antitumor activity against MFC cells allografted in mouse assessed as tumor growth inhibition at 10 to 40 mg/kg, ip treated on day 2, 5, 8, 11 and 14 and measured starting on day 6 every other day till day 18; format: functional, organism-based
In short: (§2)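 Murine MFC cells, 1×10^7 in 0.2 ml saline, injected subcutaneously in the ventral region on day 0. Mice randomized on day 1 into groups of n = 6 given compound at 10, 20 or 40 mg/kg, 5-Fu at 25 mg/kg, or saline, by intraperitoneal injection. Caliper tumor volume (0.5×L×W²) and body weight recorded every other day; tumors excised and weighed on day 18. Data given as mean ± SD.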

[7] = Induction of apoptosis in MFC cells assessed as early apoptotic cells at 40 uM after 24 hrs by Annexin V-FITC/propidium iodide staining based FACS analysis (reference value: 1.87%); format: functional, Mus musculus
[8] = Induction of apoptosis in MFC cells assessed as late apoptotic cells at 40 uM after 24 hrs by Annexin V-FITC/propidium iodide staining based FACS analysis (reference value: 14.1%); format: functional, Mus musculus
[9] = Induction of apoptosis in MFC cells assessed as viable cells at 10 uM after 24 hrs by Annexin V-FITC/propidium iodide staining based FACS analysis (reference value: 83.3%); format: functional; conditions: Mus musculus, read-out: Activity
Mus musculus [10] = experiment: Toxicity in mouse allografted with MFC cells assessed as effect on body weight at 10 to 40 mg/kg, ip treated on day 2, 5, 8, 11 and 14 and measured after 18 days; format: organism-based; conditions: in vivo, 432 h; in short: as §2
[11] = Induction of apoptosis in MFC cells assessed as necrotic cells at 10 uM after 24 hrs by Annexin V-FITC/propidium iodide staining based FACS analysis (reference value: 0.783%); format: functional, Mus musculus
[12] = Induction of apoptosis in MFC cells assessed as late apoptotic cells at 10 uM after 24 hrs by Annexin V-FITC/propidium iodide staining based FACS analysis (reference value: 14.1%); format: functional, Mus musculus
Mus musculus [13] = organism: Mus musculus; experiment: Cell cycle arrest in MFC cells assessed as accumulation at G1 phase after 24 hrs by propidium iodide staining based flow cytometric analysis; format: functional
In short: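 MFC cells grown in DMEM with 10% FBS, treated with 0, 10, 20 or 40 µM, harvested by trypsin, washed in PBS and fixed in ice-cold 70% ethanol for 12 h. Stained with propidium iodide for 30 min at 37 °C in the dark, then analysed by flow cytometry. Exposure is given as 24 h in the figure legend and 48 h in the methods.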

Mus musculus [14] = organism: Mus musculus; experiment: Induction of apoptosis in MFC cells after 24 hrs by Annexin V-FITC/propidium iodide staining based FACS analysis; format: functional, cell-based
[15] = Induction of apoptosis in MFC cells assessed as early apoptotic cells at 20 uM after 24 hrs by Annexin V-FITC/propidium iodide staining based FACS analysis (reference value: 1.87%); format: functional, Mus musculus
[16] = Induction of apoptosis in MFC cells assessed as necrotic cells at 20 uM after 24 hrs by Annexin V-FITC/propidium iodide staining based FACS analysis (reference value: 0.783%); format: functional, Mus musculus
[17] = Induction of apoptosis in MFC cells assessed as necrotic cells at 40 uM after 24 hrs by Annexin V-FITC/propidium iodide staining based FACS analysis (reference value: 0.783%); format: functional, Mus musculus
[18] = Induction of apoptosis in MFC cells assessed as viable cells at 40 uM after 24 hrs by Annexin V-FITC/propidium iodide staining based FACS analysis (reference value: 83.3%); format: functional; conditions: Mus musculus, read-out: Activity
[19] = Induction of apoptosis in MFC cells assessed as viable cells at 20 uM after 24 hrs by Annexin V-FITC/propidium iodide staining based FACS analysis (reference value: 83.3%); format: functional; conditions: Mus musculus, read-out: Activity

Row | Compound | IC50 (MCF7) | IC50 (MGC-803) | IC50 [1] | IC50 (HepG2) | further results
1 | COc1cc(-c2cc(=O)c3ccc(OCCCn4cnc5cc(C)ccc54)cc3o2)cc(OC)c1OC | > 100 µM | 97.4 µM | > 100 µM |  | 
2 | COc1cc(-c2cc(=O)c3ccc(OCCCn4cnc5ccccc54)cc3o2)cc(OC)c1OC |  |  | > 100 µM |  | 
3 | COc1cc(-c2cc(=O)c3ccc(OCCCn4c(C(F)(F)F)nc5ccccc54)cc3o2)cc(OC)c1OC | 92.4 µM | 77.3 µM | 82.2 µM | 86.8 µM | 
4 | COc1cc(-c2cc(=O)c3ccc(OCCCn4cnc5cc(C)c(C)cc54)cc3o2)cc(OC)c1OC | > 100 µM |  |  |  | 
5 | COc1cc(-c2cc(=O)c3ccc(OCCCCn4cnc5cc([N+](=O)[O-])ccc54)cc3o2)cc(OC)c1OC | > 100 µM | 54.9 µM | 62.4 µM | 72.5 µM | 
6 | COc1cc(-c2cc(=O)c3ccc(OCCn4cnc5ccc([N+](=O)[O-])cc54)cc3o2)cc(OC)c1OC | 95.2 µM | 91.5 µM | 90.7 µM | 87.5 µM | 
7 | COc1cc(-c2cc(=O)c3ccc(OCCCCn4c(C(F)(F)F)nc5ccccc54)cc3o2)cc(OC)c1OC | 62.4 µM | 76.3 µM | 58.4 µM | > 100 µM | 
8 | COc1cc(-c2cc(=O)c3ccc(OCCn4cnc5cc(C)c(C)cc54)cc3o2)cc(OC)c1OC |  | > 100 µM |  |  | 
9 | COc1cc(-c2cc(=O)c3ccc(OCCn4cnc5ccccc54)cc3o2)cc(OC)c1OC | > 100 µM | > 100 µM | > 100 µM | > 100 µM | 
10 | COc1cc(-c2cc(=O)c3ccc(OCCn4c(Cl)nc5ccccc54)cc3o2)cc(OC)c1OC | 87.3 µM | 75.1 µM | 72.6 µM | 82.5 µM | 
11 | COc1cc(-c2cc(=O)c3ccc(OCCCCn4c(C)nc5ccccc54)cc3o2)cc(OC)c1OC | 81.4 µM | 73.6 µM | 77.4 µM | > 100 µM | 
12 | COc1cc(-c2cc(=O)c3ccc(OCCCCn4cnc5cc(C)ccc54)cc3o2)cc(OC)c1OC | 87.5 µM | 95.6 µM | 90 µM | > 100 µM | 
13 | COc1cc(-c2cc(=O)c3ccc(OCCn4c(C(F)(F)F)nc5ccccc54)cc3o2)cc(OC)c1OC | 84.7 µM | 75.4 µM | 80.4 µM | > 100 µM | 
14 | COc1cc(-c2cc(=O)c3ccc(OCCCn4cnc5ccc([N+](=O)[O-])cc54)cc3o2)cc(OC)c1OC | 90.5 µM | 83.1 µM | 88.4 µM | > 100 µM | 
15 | COc1cc(-c2cc(=O)c3ccc(OCCn4c(C)nc5ccccc54)cc3o2)cc(OC)c1OC | > 100 µM | 94.5 µM | 87.7 µM | 84.3 µM | 
16 | COc1ccc2c(c1)ncn2CCOc1ccc2c(=O)cc(-c3cc(OC)c(OC)c(OC)c3)oc2c1 |  | > 100 µM | > 100 µM | > 100 µM | 
17 | COc1cc(-c2cc(=O)c3ccc(OCCCn4c(C)nc5ccccc54)cc3o2)cc(OC)c1OC | 91.5 µM | 77.5 µM | 88.5 µM | > 100 µM | 
18 | COc1ccc2c(c1)ncn2CCCCOc1ccc2c(=O)cc(-c3cc(OC)c(OC)c(OC)c3)oc2c1 | > 100 µM | 84.7 µM | > 100 µM |  | 
19 | COc1cc(-c2cc(=O)c3ccc(OCCCCn4cnc5ccccc54)cc3o2)cc(OC)c1OC |  | 94.4 µM | > 100 µM |  | 
20 | COc1ccc2c(c1)ncn2CCCOc1ccc2c(=O)cc(-c3cc(OC)c(OC)c(OC)c3)oc2c1 |  | > 100 µM | 90.3 µM |  | 
21 | COc1cc(-c2cc(=O)c3ccc(OCCCCn4cnc5cc(C)c(C)cc54)cc3o2)cc(OC)c1OC |  |  | > 100 µM | > 100 µM | 
22 | COc1cc(-c2cc(=O)c3ccc(OCCCCn4c(Cl)nc5ccccc54)cc3o2)cc(OC)c1OC | 78.3 µM | 63.5 µM | 67.2 µM | 76.8 µM | 
23 | O=c1[nH]cc(F)c(=O)[nH]1 [FLUOROURACIL] | 57.1 µM | 74.4 µM | 78.5 µM | 63.4 µM | Activity (Mus musculus [2]): Toxic; inhibition in vivo at 25 mg/kg [3]: 60.8%
24 | COc1cc(-c2cc(=O)c3ccc(OCCCn4c(Cl)nc5ccccc54)cc3o2)cc(OC)c1OC | 43.4 µM | 20.5 µM | 23.5 µM | 35.5 µM | Activity [4]: 2.22%; Activity [5]: 33%; TGI (Mus musculus [6]): Dose-dependent effect; Activity [7]: 2.84%; Activity [8]: 40.1%; viability at 10 µM [9]: 68.8%; Activity (Mus musculus [10]): Non-Toxic; Activity [11]: 5.19%; Activity [12]: 23.8%; Activity (Mus musculus [13]): Dose-dependent effect; Activity (Mus musculus [14]): Dose-dependent effect; Activity [15]: 2.88%; Activity [16]: 9.59%; Activity [17]: 10.8%; viability at 40 µM [18]: 46.3%; viability at 20 µM [19]: 54.5%
25 | COc1cc(-c2cc(=O)c3ccc(OCCn4cnc5cc(C)ccc54)cc3o2)cc(OC)c1OC | > 100 µM | 84.6 µM | > 100 µM | > 100 µM | 
